Common to all, as to type: cell-based
Test [1] in a line: Modulation of gamma-secretase expressed in CHO cells co-expressing wild type APP and PS1 assessed as inhibition of amyloid beta-42 production sandwich ELISA. The method in brief:
(§1)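 CHO cells stably overexpressing wild-type APP and PS1 incubated with compounds; Aβ42, Aβ40 and, for selected compounds, Aβ38 in cell-culture supernatants quantified by sandwich ELISA; IC50 derived for Aβ42.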
A general note: In an ELISA, binding on a coated surface is turned into a signal by an enzyme label.

For the next test, the system named is CHO. Nature of the test: Modulation of gamma-secretase expressed in CHO cells co-expressing wild type APP and PS1 assessed as increase of amyloid beta-38 production sandwich ELISA. The method in brief: as §1
For test [2], the target named is Presenilin-1 (Homo sapiens) (UniProt P49768). In words: Binding affinity to gamma-secretase catalytic subunit of PS1 expressed in N2a-APP cells at 0.2 uM followed by irradiated with UV light by Western blot analysis. The method in brief:
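N2a-ANPP cells stably overexpressing APP and all four γ-secretase subunits treated live with 0.2 μM biotinylated photoprobe or DMSO vehicle, irradiated with 350 nm UV; membranes prepared, labeled proteins affinity-purified on streptavidin beads, resolved by SDS gel and Western blotted with antibodies to the four γ-secretase subunits or APP.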

The source made the active and inactive calls. The calls are words filed in the database; no cut-off is given here.

One may read the IC50 as the concentration needed to halve the response being measured. As for `CC(C)C#C[C@@H](c1ccc(C(F)(F)F)cc1)N1CC[C@H](CC(=O)O)C[C@@H]1c1ccc(C(F)(F)F)cc1`, the IC50 in test [1] was 350 nM.

Turning to `CC(C)C#C[C@H](c1ccc(C(F)(F)F)cc1)N1CC[C@@H](CC(=O)O)C[C@H]1c1ccc(C(F)(F)F)cc1`, the IC50 in test [1] worked out at 50 nM.

In the case of `CC(C)/C=C\[C@@H](c1ccc(Cl)cc1)N1CC[C@H](CC(=O)O)C[C@@H]1c1ccc(C(F)(F)F)cc1`, in test [1], the IC50 turned out to be 616 nM.

Consider `CC(C)/C=C\[C@H](c1ccc(Cl)cc1)N1CC[C@@H](CC(=O)O)C[C@H]1c1ccc(C(F)(F)F)cc1`, for which, in test [1], the IC50 was found to be 30 nM.

In the case of `CC(C)C#C[C@@H](c1ccc(Cl)cc1)N1CC[C@H](CC(=O)O)C[C@@H]1c1ccc(C(F)(F)F)cc1`, in test [1], the IC50 was 300 nM.

For `CC(C)C#C[C@H](c1ccc(Cl)cc1)N1CC[C@@H](CC(=O)O)C[C@H]1c1ccc(C(F)(F)F)cc1`, in the test on CHO, the outcome was Active. Moreover, the IC50 in test [1] was found to be 87 nM.

Consider `CC(C)CC[C@H](c1ccc(Cl)cc1)N1CC[C@@H](CC(=O)O)C[C@H]1c1ccc(C(F)(F)F)cc1`, for which the IC50 in test [1] turned out to be 68 nM.

Take `O=C(O)CC1CCN(C(C#CCCCCNC(=O)CCCC[C@@H]2SC[C@@H]3NC(=O)N[C@@H]32)c2ccc(C3(C(F)(F)F)N=N3)cc2)C(c2ccc(C(F)(F)F)cc2)C1` (mixture of isomers): the IC50 in test [1] stood at 2200 nM.

For `COC(=O)CC1CCN(C(C#CCCCCNC(=O)CCCC[C@@H]2SC[C@@H]3NC(=O)N[C@@H]32)c2ccc(C3(C(F)(F)F)N=N3)cc2)C(c2ccc(C(F)(F)F)cc2)C1` (mixture of isomers), the result in test [2] was Active.

With `O=C(O)CC1CCN(C(C#CCCCCOC(=O)CCCC[C@@H]2SC[C@@H]3NC(=O)N[C@@H]32)c2ccc(C3(C(F)(F)F)N=N3)cc2)C(c2ccc(C(F)(F)F)cc2)C1` (mixture of isomers), the outcome in test [2] was Active. In addition, the IC50 in test [1] is 500 nM.

As for `O=C(O)CC1CCN(C(C#CCCCCOC(=O)CCCC[C@@H]2SC[C@@H]3NC(=O)N[C@@H]32)c2ccc(C(F)(F)F)cc2)C(c2ccc(C(F)(F)F)cc2)C1` (mixture of isomers), the IC50 in test [1] amounted to 1000 nM.

In the case of `O=C(O)CC1CCN(C(C#CCCCCO)c2ccc(C3(C(F)(F)F)N=N3)cc2)C(c2ccc(C(F)(F)F)cc2)C1` (racemic), the IC50 in test [1] was 2000 nM.

For `CC(C)C#CC(c1ccc(C2(C(F)(F)F)N=N2)cc1)N1CCC(CC(=O)O)CC1c1ccc(C(F)(F)F)cc1` (racemic), the IC50 in test [1] stood at 190 nM.

For `COc1cc(C(C#CC(C)C)N2CCC(CC(=O)O)CC2c2ccc(C(F)(F)F)cc2)ccc1-n1cnc(C)c1` (racemic), the IC50 in test [1] is 1000 nM.

The record behind these values is ChEMBL document CHEMBL2169857, “Synthesis of a potent photoreactive acidic γ-secretase modulator for target identification in cells” (Bioorg Med Chem, 2012).
